Our source for the IC50 values is BindingDB's records for doi:10.1021/acs.jmedchem.9b00634 (2019).

*1 amine or outer side, *2 acyl side, *3 side chain or, on linkers, in order; H or OH if unused. Where a SMILES comes first, the peptide text is derived from it. The star is where a group is joined. NH(CH2)3O(βDGlc) = OC[C@H]1O[C@@H](OCCCN*)[C@H](O)[C@@H](O)[C@@H]1O; Glutaryl = O=C(CCCC(=O)[*:2])[*:1]

Experiment [1] is described as follows: Binding affinity to GLUT1 in human L02 cells assessed as cytotoxicity by measuring reduction in cell viability measured after 24 hrs by CCK8 assay.
A short description of experiment [2]: Binding affinity to GLUT1 in human A549 cells assessed as cytotoxicity by measuring reduction in cell viability measured after 24 hrs by CCK8 assay. A general note: Tetrazolium dyes change colour on reduction, which living cells bring about.
Experiment [3] in a line: Binding affinity to GLUT1 in human MDA-MB-231 cells assessed as cytotoxicity by measuring reduction in cell viability measured after 24 hrs by CCK8 assay.
Experiment [4] in a line: Binding affinity to GLUT1 in human HGC27 cells assessed as cytotoxicity by measuring reduction in cell viability measured after 24 hrs by CCK8 assay.
Experiment [5] is described as follows: Binding affinity to GLUT1 in human PC3 cells assessed as cytotoxicity by measuring reduction in cell viability measured after 24 hrs by CCK8 assay.
A short description of experiment [6]: Binding affinity to GLUT1 in human NCI-H460 cells assessed as cytotoxicity by measuring reduction in cell viability measured after 24 hrs by CCK8 assay.
Experiment [7] in a line: Binding affinity to GLUT1 in human NCI-H1437 cells assessed as cytotoxicity by measuring reduction in cell viability measured after 24 hrs by CCK8 assay.
Experiment [8] deals with T1, Solute carrier family 2, facilitated glucose transporter member 1 (Homo sapiens, UniProt P11166).
T1 sequence (P11166 whole entry): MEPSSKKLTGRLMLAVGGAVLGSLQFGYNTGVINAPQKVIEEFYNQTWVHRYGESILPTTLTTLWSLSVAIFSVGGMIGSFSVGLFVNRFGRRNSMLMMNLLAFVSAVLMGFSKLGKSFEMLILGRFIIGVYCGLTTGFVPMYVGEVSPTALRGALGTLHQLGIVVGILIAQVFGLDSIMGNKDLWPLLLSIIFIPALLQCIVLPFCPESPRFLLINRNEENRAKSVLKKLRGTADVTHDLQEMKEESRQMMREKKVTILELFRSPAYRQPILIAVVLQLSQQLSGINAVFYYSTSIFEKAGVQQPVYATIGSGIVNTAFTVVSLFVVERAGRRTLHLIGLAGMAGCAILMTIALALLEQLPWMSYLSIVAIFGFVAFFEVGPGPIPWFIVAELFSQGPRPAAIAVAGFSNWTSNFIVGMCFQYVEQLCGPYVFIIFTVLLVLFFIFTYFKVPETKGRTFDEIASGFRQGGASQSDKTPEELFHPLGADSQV
Nature of the experiment: Binding affinity to GLUT1 in human A549 cells assessed as cytotoxicity by measuring reduction in cell viability measured after 24 hrs by CCK8 assay. A digest of the protocol: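 Cells (A549, H460, H1437, PC-3, HGC-27, MDA-MB-231, HEK-293T, L-02) seeded at about 2×10^3/well and grown overnight. Treated 24 h with a peptide concentration series in serum-free medium. Viability by CCK-8; IC50 taken as 50% inhibition versus untreated cells. Average of three experiments, each in triplicate.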

In general, IC50 refers to the point on the concentration scale where inhibition reaches its midpoint. For `CC[C@H](C)[C@H](NC(=O)[C@H](Cc1ccccc1)NC(=O)[C@H](CCCNC(=N)N)NC(=O)[C@H](C)NC(=O)[C@@H](NC(=O)[C@H](CO)NC(=O)[C@H](CCCNC(=N)N)NC(=O)[C@H](CCSC)NC(=O)[C@H](C)NC(=O)[C@H](CCCNC(=N)N)NC(=O)[C@H](Cc1ccccc1)NC(=O)[C@H](Cc1c[nH]c2ccccc12)NC(=O)CNC(=O)[C@@H](N)CCCNC(=N)N)[C@@H](C)CC)C(=O)N[C@@H](C)C(=O)N[C@@H](CCCNC(=N)N)C(=O)N[C@@H](CCC(=O)O)C(=O)N[C@@H](CCCNC(=N)N)C(=O)N[C@@H](CC(C)C)C(=O)N[C@@H](CCCNC(=N)N)C(=O)N[C@@H](CCC(=O)O)C(=O)N[C@@H](Cc1cnc[nH]1)C(=O)N[C@@H](CC(C)C)C(=O)O` (H-RGWFRAMRSIARFIARERLREHL-OH), the IC50 in experiment [1] amounted to 12.6 µM; in experiment [2], 14.3 µM; in experiment [3], 10.5 µM; in experiment [4] it was 12.5 µM; in experiment [5], 15.6 µM; in experiment [6], 12.9 µM. Also, the IC50 in experiment [7] came to 16.5 µM.

With `CC[C@H](C)[C@H](NC(=O)[C@H](Cc1ccccc1)NC(=O)[C@H](CCCNC(=N)N)NC(=O)[C@H](C)NC(=O)[C@@H](NC(=O)[C@H](CO)NC(=O)[C@H](CCCNC(=N)N)NC(=O)[C@H](CCSC)NC(=O)[C@H](C)NC(=O)[C@H](CCCNC(=N)N)NC(=O)[C@H](Cc1ccccc1)NC(=O)[C@H](Cc1c[nH]c2ccccc12)NC(=O)CNC(=O)[C@H](CCCNC(=N)N)NC(=O)CCCC(=O)NCCCO[C@@H]1O[C@H](CO)[C@@H](O)[C@H](O)[C@H]1O)[C@@H](C)CC)C(=O)N[C@@H](C)C(=O)N[C@@H](CCCNC(=N)N)C(=O)N[C@@H](CCC(=O)O)C(=O)N[C@@H](CCCNC(=N)N)C(=O)N[C@@H](CC(C)C)C(=O)N[C@@H](CCCNC(=N)N)C(=O)N[C@@H](CCC(=O)O)C(=O)N[C@@H](Cc1cnc[nH]1)C(=O)N[C@@H](CC(C)C)C(=O)O` ({NH(CH2)3O(βDGlc)-Glutaryl}-RGWFRAMRSIARFIARERLREHL-OH), the IC50 was found to be 25.9 µM in experiment [1]; 10.1 µM in experiment [3]; 12.6 µM in experiment [4]; 9.6 µM in experiment [8]; 6.9 µM in experiment [5]; 8.5 µM in experiment [6].
